# M5 PAM: human M5 muscarinic receptor positive allosteric modulators, primary screen, CHO-K1 cells, Fluo-8 calcium fluorescence. AID 624038, 2012. activation, % at 3 µM. Muscarinic acetylcholine receptor M5 (Homo sapiens), P08912. 360,000 tested, 0.3% active. CHO-K1 hM5, ACh EC20 PAM; 0% = ACh EC20, 100% = ACh EC100;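 active means activation above the run cutoff, the mean activation of all test compounds plus 3 SD, cut at about 18% in these data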
# Target sequence (P08912 whole entry, looked up): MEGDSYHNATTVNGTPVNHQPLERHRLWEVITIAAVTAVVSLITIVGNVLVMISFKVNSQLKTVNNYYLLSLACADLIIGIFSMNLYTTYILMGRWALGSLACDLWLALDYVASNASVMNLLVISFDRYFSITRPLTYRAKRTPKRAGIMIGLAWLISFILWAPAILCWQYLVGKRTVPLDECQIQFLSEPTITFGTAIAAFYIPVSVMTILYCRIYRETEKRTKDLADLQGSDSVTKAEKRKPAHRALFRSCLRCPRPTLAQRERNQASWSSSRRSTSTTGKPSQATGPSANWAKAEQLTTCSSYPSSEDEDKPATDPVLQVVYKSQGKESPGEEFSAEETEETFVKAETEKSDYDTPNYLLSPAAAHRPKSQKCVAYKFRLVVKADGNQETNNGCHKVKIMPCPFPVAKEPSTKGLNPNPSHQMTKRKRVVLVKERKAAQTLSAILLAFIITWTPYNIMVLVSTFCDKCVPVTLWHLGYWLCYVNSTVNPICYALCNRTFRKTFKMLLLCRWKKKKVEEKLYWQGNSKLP
#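 System – CHO-K1 hM5 cells · Compound – 3 µM, single dose · Incubation – compound preincubation 140 s before EC20 acetylcholine addition · Technique – Fluo-8 calcium fluorescence · Measure – Max/basal fluorescence ratio as % of EC20–EC100 ACh window · Benchmarks – low control EC20 acetylcholine (0%), high control EC100 acetylcholine (100%) · Replication – singlicate, one well per test compound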
# M5 ag: human M5 muscarinic receptor agonists, primary screen, CHO-K1 cells, Fluo-8 calcium fluorescence; Muscarinic acetylcholine receptor M5 (Homo sapiens), P08912; CHO-K1 hM5 cells; 0% DMSO wells, 100% maximal acetylcholine response; activation, % at 3 µM; AID 624037, 2012; 360,000 tested, 0.19% active;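 active means activation above the run's mean over test compounds plus 3 SD, cut at about 23% in these data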;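 further: signal is peak over basal fluorescence ratio across the kinetic read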
# CHRM4 agonist: human M4 muscarinic receptor agonists, primary screen, CHO-K1 cells, Fluo-8 calcium fluorescence; Muscarinic acetylcholine receptor M4 (Homo sapiens), P08173; activation, % at 3 µM; CHO-K1 hM4/Gqi5; vehicle 0%, full acetylcholine response 100%; 360,000 tested, 0.14% active; AID 624127, 2012;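 active means activation above the run mean over all test wells plus 3 SD, cut at about 32% in these data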;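 further: peak over basal fluorescence ratio per well then scaled between controls; 0% = DMSO wells and 100% = acetylcholine at EC100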
# M4 PAM: human M4 muscarinic receptor positive allosteric modulators, primary screen, CHO-K1 cells, Fluo-8 calcium fluorescence. Muscarinic acetylcholine receptor M4 (Homo sapiens), P08173. CHO-K1 hM4/Gqi5, ACh EC20; 0% = ACh EC20, 100% = maximal ACh. activation, % at 3 µM. 360,000 tested, 0.4% active. AID 624126, 2012;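 active means activation above its plate's cutoff, the mean activation of sample wells plus 3 SD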
# CHRM5 antagonist: human M5 muscarinic receptor antagonists, primary screen, CHO cells, Fluo-8 calcium fluorescence. CHO-hM5 cells, ACh EC80. inhibition, % at 3 µM. 360,000 tested, 0.59% active;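 active means inhibition above a per-plate cutoff, the mean of that plate's test compounds plus 3 SD, cut at about 27% in these data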;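 further: 0% = acetylcholine EC80 with DMSO and 100% = DMSO without agonist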
# CHRM4 antagonist: human M4 muscarinic receptor antagonists, primary screen, CHO cells, Fluo-8 calcium fluorescence; Muscarinic acetylcholine receptor M4 (Homo sapiens), P08173; CHO-hM4 cells, ACh EC80; inhibition, % at 3 µM; 360,000 tested, 0.73% active; AID 624125, 2012;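 active means inhibition above its plate's cutoff, the mean inhibition of sample wells plus 3 SD, cut at about 27% in these data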;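 further: 0% = acetylcholine EC80 with DMSO and 100% = DMSO without agonist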
# Starred values were filed as active, the others as inactive. In the library only some 1.9% were active in any assay of this set; here they are far more common.
SMILES,M5 PAM,M5 ag,CHRM4 agonist,M4 PAM,CHRM5 antagonist,CHRM4 antagonist
CCC(c1nnnn1-c1ccc2c(c1)OCCO2)N1CCN(C(C)=O)CC1 (stereo not given),-12,0,14,8,-5,-8
CCOC(=O)Cc1csc(NC(=O)COc2ccc(N(C)S(=O)(=O)c3ccc(C)cc3)cc2)n1,-48,-4,12,-11,8,4
CCCCNC(=O)NS(=O)(=O)c1ccc(C)cc1,-7,15,1,-1,1,-5
Cc1cc(C)c(C#N)c(SCC(=O)c2ccccc2)n1,-7,-7,3,26*,8,-4
CN1OC[C@@H]2CN(S(=O)(=O)c3cc(Cl)cc(Cl)c3)[C@H](c3ccc(-c4ccc(C#N)cc4)cc3)C[C@@H]21,5,-2,0,-2,-12,-21
CCC(C(=O)NC1CCCCCC1)c1ccccc1 (stereo not given),11,-9,0,-22,-11,-1
C=C1C(=O)C23CCC4C(C)(C(=O)OC)CCCC4(C)C2CCC1(O)C3 (stereo not given),6,5,5,-2,4,21
COC(=O)/C=C/COc1ccccc1[N+](=O)[O-],7,-2,0,18*,-1,-5
CCN(CC)S(=O)(=O)c1ccc(C)c(NC(=O)CNc2cccc(S(=O)(=O)N3CCCC3)c2)c1,0,0,1,6,1,-15
CCOC(=O)CC1(C)Oc2cc(Cl)ccc2N1S(=O)(=O)c1ccc(C)cc1 (stereo not given),-19,-5,-1,-16,31*,24
CN1CCC(OC2c3ccccc3CCc3ccccc32)CC1,-20,-2,3,-12,99*,99*
CC(O)(c1ccc(F)c(F)c1)c1nc(-c2cc3ccccc3o2)cs1 (stereo not given),-12,1,6,-4,7,13
Cc1ccccc1Sc1ccc(N)cn1,-8,-3,4,-15,23,33*
CCn1c(CNC(=O)COc2ccc(C(C)C)cc2)nnc1SCC(=O)Nc1ccccc1C(C)C,-9,4,9,-13,28*,2
O=C(COC(=O)C1COc2ccccc2O1)NC(=O)Nc1ccc2c(c1)OCCO2 (stereo not given),1,0,2,23*,0,0
COCCCN1CN(S(=O)(=O)c2ccc(C)cc2C)c2nc3ccccc3nc21,21*,0,4,4,-7,-9
CNC(=O)CC1C(=O)N(C)C(=S)N1NC(=O)c1ccccc1 (stereo not given),1,5,3,-5,9,1
CC(C)NC(=O)C1(C)CN(S(C)(=O)=O)CC(=O)N1Cc1ccco1 (stereo not given),4,2,1,1,3,4
CCCCn1nnnc1C(c1ccnc2ccccc12)N1CCN(C/C=C/c2ccccc2)CC1 (stereo not given),-22,-8,1,-14,37*,23
O=C(O)c1ccc(NS(=O)(=O)c2ccc(Cl)c(C(=O)Nc3ccccc3)c2)cc1,0,2,1,2,7,-10
Clc1cccc(C2CCN(Cc3nc(COc4ccccc4)no3)C2)c1 (stereo not given),-4,-4,6,-5,10,-4
COC1=CC(=O)OC(c2cccc(Cl)c2)C1 (stereo not given),-4,0,1,8,6,9
O=C(COc1ccc([N+](=O)[O-])cc1)NNC(=O)C1COc2ccccc2O1 (stereo not given),-2,1,1,8,-5,-7
Cc1c(C(=O)Nc2ccc3c(c2)OCCO3)oc2ccc(Br)cc12,4,-3,1,23*,2,-10
CC(=O)Nc1ccc(S(=O)(=O)CCC#N)cc1,40*,-5,1,7,10,-7
SMILES,M5 PAM,M5 ag,CHRM4 agonist,M4 PAM,CHRM5 antagonist,CHRM4 antagonist
CC(=O)NC(=O)NC1OC(=O)C(Cl)=C1Cl (stereo not given),0,-3,1,17*,1,-15
Cc1ccccc1-c1csc(C(O)c2ccc(F)c(F)c2)n1 (stereo not given),0,-2,1,-3,1,4
O=C(COC(=O)CCCCCN=C1NS(=O)(=O)c2ccccc21)Nc1ccc(Cl)c(Cl)c1,-17,-4,13,-9,45*,9
O=C(COC(=O)c1ccc(F)c(S(=O)(=O)N2CCOCC2)c1)NCCc1ccccc1,-2,2,2,21*,0,-28
C/C(=N\Nc1c(F)c(F)c(Br)c(F)c1F)c1ccncc1,3,-11,1,15*,5,-18
Cc1cc(=O)[nH]c(SCC(=O)c2ccccc2)c1C#N,6,3,2,34*,-5,-11
CCN(CCO)CC1CCCC2CCCCC21 (stereo not given),6,-3,1,4,-12,4
Cc1ccc(CN2CCNC(=O)C2CC(=O)NCC(F)(F)F)o1 (stereo not given),-13,-4,1,12,27*,-3
O=C(Nc1ccc2nc(-c3ccco3)c(-c3ccco3)nc2c1)N1CCN(c2ccccn2)CC1,20*,2,12,-15,25,8
CCc1sc(C(=O)Nc2ncccc2O)cc1C,-7,-5,0,20*,-2,-5
COC(=O)c1cnn(-c2ccccc2)c1C(OC)OC,22*,7,2,8,-12,-11
COc1ccc2nc(S(=O)Cc3ncc(C)c(OC)c3C)[nH]c2c1 (stereo not given),-5,0,1,-16,5,42*
S=C1NCc2cncnc2N1,-2,2,1,-2,-2,-1
O=C(CCc1nnc2n(Cc3ccc(F)cc3)c(=O)c3ccccc3n12)NCCCN1CCOCC1,-4,-2,13,-1,8,8
